Reference: ChEMBL document CHEMBL2034961, “Kinase inhibitory potencies and in vitro antiproliferative activities of N-10 substituted pyrrolo[2,3-a]carbazole derivatives” (Bioorg Med Chem Lett, 2012)

Legend:
[1] = target: T1, Serine/threonine-protein kinase pim-1 (Homo sapiens, UniProt P11309); assay: Inhibition of Pim-1 using RSRHSSYPAGT as substrate assessed as residual activity at 10 uM after 30 mins
Outline: (§1)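 Each Pim isoform (Pim-1, Pim-2, Pim-3) was assayed in duplicate by a previously published method. Compounds were tested at single concentrations of 10 and 1, and results are given as percent residual kinase activity.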
Target sequence in this assay (P11309 whole entry, looked up, canonical isoform): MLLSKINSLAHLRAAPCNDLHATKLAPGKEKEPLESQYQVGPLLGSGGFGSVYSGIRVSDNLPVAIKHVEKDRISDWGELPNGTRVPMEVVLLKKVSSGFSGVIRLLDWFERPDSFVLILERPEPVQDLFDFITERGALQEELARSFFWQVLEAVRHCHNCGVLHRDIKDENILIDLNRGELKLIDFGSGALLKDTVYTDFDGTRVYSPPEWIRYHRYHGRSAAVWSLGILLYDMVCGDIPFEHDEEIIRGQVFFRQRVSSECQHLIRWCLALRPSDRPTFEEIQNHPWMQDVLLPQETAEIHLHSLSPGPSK

[2] = target: T1, Serine/threonine-protein kinase pim-1; assay: Inhibition of Pim-1 using RSRHSSYPAGT as substrate assessed as residual activity at 1 uM after 30 mins; outline: as §1
Target sequence in this assay (P11309 whole entry, looked up, canonical isoform): as above

[3] = target: T1, Serine/threonine-protein kinase pim-1; assay: Inhibition of Pim-1 using RSRHSSYPAGT as substrate after 30 mins
Outline: (§2)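 Kinase assays on each Pim isoform were run in duplicate by a previously published method.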
Target sequence in this assay (P11309 whole entry, canonical isoform): as the sequence (P11309 whole entry, looked up, canonical isoform) above

[4] = target: Serine/threonine-protein kinase pim-2 (Homo sapiens) (UniProt Q9P1W9); assay: Inhibition of Pim-2 using RSRHSSYPAGT as substrate assessed as residual activity at 10 uM after 30 mins; outline: as §1
Serine/threonine-protein kinase pim-2 (Homo sapiens), sequence (Q9P1W9 whole entry, looked up): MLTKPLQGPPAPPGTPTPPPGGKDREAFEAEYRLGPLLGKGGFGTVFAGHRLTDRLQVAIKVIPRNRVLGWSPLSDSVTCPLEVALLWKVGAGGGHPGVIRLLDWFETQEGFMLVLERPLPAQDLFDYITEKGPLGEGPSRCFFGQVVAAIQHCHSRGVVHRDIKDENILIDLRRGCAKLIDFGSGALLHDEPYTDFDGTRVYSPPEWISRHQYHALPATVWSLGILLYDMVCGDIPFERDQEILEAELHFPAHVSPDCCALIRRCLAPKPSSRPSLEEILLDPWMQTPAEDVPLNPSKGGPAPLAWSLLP

[5] = target: Serine/threonine-protein kinase pim-2 (Homo sapiens) (UniProt Q9P1W9); assay: Inhibition of Pim-2 using RSRHSSYPAGT as substrate assessed as residual activity at 1 uM after 30 mins; outline: as §1
[6] = target: T2, Serine/threonine-protein kinase pim-3 (Homo sapiens, UniProt Q86V86); assay: Inhibition of Pim-3 using RSRHSSYPAGT as substrate assessed as residual activity at 10 uM after 30 mins; outline: as §1
[7] = target: T2, Serine/threonine-protein kinase pim-3; assay: Inhibition of Pim-3 using RSRHSSYPAGT as substrate assessed as residual activity at 1 uM after 30 mins; outline: as §1
[8] = target: T2, Serine/threonine-protein kinase pim-3; assay: Inhibition of Pim-3 using RSRHSSYPAGT as substrate after 30 mins; outline: as §2
[9] = Cytotoxicity against human fibroblasts by resazurin reduction test; type: cell-based; details: Fibroblast
Outline: (§3)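 Antiproliferative effect read by resazurin reduction. Cells were a human fibroblast primary culture, PA1 (ovarian carcinoma), and PC3 and DU145 (prostatic carcinoma).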

PA-1 = assay: Cytotoxicity against human PA1 cells by resazurin reduction test; type: functional, cell-based; outline: as §3
PC-3 = assay: Cytotoxicity against human PC3 cells by resazurin reduction test; type: functional, cell-based; outline: as §3
DU-145 = assay: Cytotoxicity against human DU145 cells by resazurin reduction test; type: functional, cell-based; outline: as §3

| Activity [1] | Activity [2] | IC50 [3] | Activity [4] | Activity [5] | Activity [6] | Activity [7] | IC50 [8] | SMILES | IC50 [9] | IC50 (PA-1) | IC50 (PC-3) | IC50 (DU-145) |
| --- | --- | --- | --- | --- | --- | --- | --- | --- | --- | --- | --- | --- |
| 1% | 3% | 46 nM | 40% | 32% | 2% | 3% | 41 nM | N#CCCCCn1c2ccccc2c2ccc3c(C=O)c[nH]c3c21 | 14500 nM | 8000 nM | 16000 nM | 20000 nM |
| 10% | 24% | 75 nM | 22% | 74% | 1% | 7% | 80 nM | CN(C)CCCCn1c2ccccc2c2ccc3c(C=O)c[nH]c3c21 | 630 nM | 486 nM | 650 nM | 960 nM |
| 4% | 23% | 470 nM | 54% | 97% | 3% | 16% | 200 nM | CC(C)(C)OC(=O)NCCCCn1c2ccccc2c2ccc3c(C=O)c[nH]c3c21 | 17300 nM | 14900 nM | 13100 nM | 12200 nM |
